Assay results reported in ChEMBL document CHEMBL1129495, “Highly selective bradykinin agonists and antagonists with replacement of proline residues by N-methyl-D- and L-phenylalanine” (J Med Chem, 1996).
Square brackets hold non-standard residues; d marks the D form. Peptide text beside a SMILES is read from it. Phe(4-guanidino) = N=C(N)Nc1ccc(C[C@H](N)C(=O)O)cc1; 2Thi = N[C@@H](Cc1cccs1)C(=O)O; Aib = CC(C)(N)C(=O)O

What was measured:
[1] = organism: Cavia porcellus; assay: Antagonistic activity was evaluated in Guinea pig lung strip assay.; assay type: functional; parameters: scale not given: the % may be the effect or the level left
Method in brief: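 Lower-lobe lung strips (2–3 mm) from guinea pigs (400–600 g) in Krebs–Henseleit at 37 °C under 1 g load, with isometric tension recorded. After 1 h equilibration, peptide was given 5 min before an ED50 dose of BK. Cumulative BK curves covered 0.01–10 µM. pA2 by the van Rossum method.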

[2] = Selectivity for rat uterus is expressed as the ratio RUT/GPI; assay type: functional
Method in brief: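 Ratio of agonist activity (percent of BK) in estrus rat uterus to that in guinea pig ileum, both from isotonic contraction assays using the Schild 4-point method.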

[3] = organism: Cavia porcellus; assay: Antagonistic activity was evaluated in Guinea pig ileum assay.; assay type: functional; parameters: scale not given: the % may be the effect or the level left
Method in brief: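 Guinea pig terminal ileum in Tyrode at 37 °C under 0.5 g tension, isotonic recording. Analog added 5 min before a cumulative BK dose–response curve (maximum at 0.3 µM BK). pA2 is the negative log of the antagonist concentration that reduces the effect of a double BK dose to that of a single dose. Means of 3–7 determinations.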

[4] = organism: Rattus norvegicus; assay: Agonistic activity was evaluated in Estrus Rat Uterus Assay; assay type: functional
Method in brief: (§1)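 Uteri from female Wistar rats (180–200 g) given diethylstilbestrol 100 µg/kg sc 16 h before use. Distal horns held in de Jalon solution at 28 °C under 0.5 g resting tension, with isotonic contractions recorded. BK was dosed every 4 min and left in the bath 45 s. Agonist activity by Schild 4-point method, expressed as percent of BK activity.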

[5] = Inhibitory activity against low affinity binding site of Bradykinin receptor in guinea pig ileum; assay type: tissue-based; settings: Cavia porcellus
Method in brief: (§2)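 Fresh rat myometrial or guinea pig ileum membranes (0.3–0.5 mg protein) incubated 30 min at 4 °C with 0.05 nM [3H]BK and increasing peptide concentrations. Buffer: 25 mM TES pH 6.8, 1 µM captopril, 1 mM DTE, bacitracin, BSA. Samples filtered on PEI-treated GF/C and counted. High- and low-affinity IC50s from Tobler–Engel analysis; duplicates.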

[6] = Inhibitory activity against low affinity binding site of Bradykinin receptor in rat uterus membrane was reported.; assay type: cell membranes; method in brief: as §2
[7] = organism: Cavia porcellus; assay: Agonistic activity against selectivity for smooth muscle contraction in guinea pig ileum.; assay type: functional, Muscle tissue
Method in brief: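 Isolated terminal ileum (1.5 cm) from guinea pigs fasted 16 h, in Tyrode at 37 °C. Isotonic contractions recorded under 0.5 g resting tension. Agonist activity measured by Schild 4-point method against BK doses of 1 and 2 nM, expressed as percent of BK activity.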

[8] = organism: Rattus norvegicus; assay: Agonistic activity against selectivity for smooth muscle contraction in rat uterus.; assay type: functional, Muscle tissue; method in brief: as §1
[9] = Inhibitory activity against high affinity binding site of Bradykinin receptor in guinea pig ileum was reported.; assay type: tissue-based; settings: Cavia porcellus; method in brief: as §2
[10] = Inhibitory activity against high affinity binding site of Bradykinin receptor in rat uterus membrane was reported.; assay type: cell membranes; method in brief: as §2

Compound | Activity [1] | Ratio [2] | Activity [3] | Activity [4] | IC50 [5] | IC50 [6] | Activity [7] | Activity [8] | IC50 [9] | IC50 [10]
CN(C(=O)[C@H](CO)NC(=O)[C@H](Cc1cccs1)NC(=O)CNC(=O)[C@@H]1C[C@@H](O)CN1C(=O)[C@@H]1CCCN1C(=O)[C@H](CCCN=C(N)N)NC(=O)[C@H](N)CCCN=C(N)N)[C@H](Cc1ccccc1)C(=O)N[C@@H](Cc1ccccc1)C(=O)N[C@@H](CCCN=C(N)N)C(=O)O | 0.04% | 10000 | 0.006% | 86% | – | – | – | – | – | –
CN(C(=O)[C@H](CO)NC(=O)[C@H](Cc1ccccc1)NC(=O)CNC(=O)[C@@H]1CCCN1C(=O)[C@@H]1CCCN1C(=O)[C@@H](N)CCCN=C(N)N)[C@@H](Cc1ccccc1)C(=O)N[C@@H](Cc1ccccc1)C(=O)N[C@@H](CCCN=C(N)N)C(=O)O | 0.1% | – | 0.03% | 0.2% | 700 nM | 500 nM | – | – | – | –
CC[C@@H](C)[C@@H](N)C(=O)N[C@@H](CO)C(=O)N[C@@H](CCCN=C(N)N)C(=O)N1CCC[C@H]1C(=O)N1CCC[C@H]1C(=O)NCC(=O)N[C@@H](Cc1ccccc1)C(=O)N[C@@H](CO)C(=O)N1CCC[C@H]1C(=O)N[C@@H](Cc1ccccc1)C(=O)N[C@@H](CCCN=C(N)N)C(=O)O | – | 25 | – | – | – | – | 11% | 271% | – | –
NC(N)=NCCC[C@@H](N)C(=O)N[C@@H](CCCN=C(N)N)C(=O)N1CCC[C@H]1C(=O)N1C[C@H](O)C[C@H]1C(=O)NCC(=O)N[C@@H](Cc1cccs1)C(=O)N[C@@H](CO)C(=O)N1CCC[C@H]1C(=O)N[C@@H](Cc1cccs1)C(=O)N[C@@H](CCCN=C(N)N)C(=O)O | – | 30 | – | – | – | – | 7% | 237% | – | –
NC(N)=NCCC[C@H](NC(=O)[C@H](Cc1cccs1)NC(=O)[C@@H]1CCCN1C(=O)[C@H](CO)NC(=O)[C@H](Cc1ccccc1)NC(=O)CNC(=O)[C@@H]1CCCN1C(=O)[C@@H]1CCCN1C(=O)[C@@H](N)CCCN=C(N)N)C(=O)O (H-RPPGFSP[2Thi]R-OH) | – | 13 | – | – | – | – | 40% | 500% | – | –
CN(C(=O)[C@H](CO)NC(=O)[C@H](Cc1ccccc1)NC(=O)CNC(=O)[C@@H]1CCCN1C(=O)[C@@H]1CCCN1C(=O)[C@H](CCCN=C(N)N)NC(=O)[C@H](N)CCCN=C(N)N)[C@@H](Cc1ccccc1)C(=O)N[C@@H](Cc1ccccc1)C(=O)N[C@@H](CCCN=C(N)N)C(=O)O [listing 1 of 2 here] | 0.08% | – | 0.07% | 0.5% | – | – | – | – | – | –
H-RPPGFSPFK-OH | – | 0.01 | – | – | – | – | 20% | 0.2% | – | –
CN(C(=O)[C@@H](N)CCCN=C(N)N)[C@H](Cc1ccccc1)C(=O)N1CCC[C@H]1C(=O)NCC(=O)N[C@@H](Cc1ccccc1)C(=O)N[C@@H](CO)C(=O)N1CCC[C@H]1C(=O)N[C@@H](Cc1ccccc1)C(=O)N[C@@H](CCCN=C(N)N)C(=O)O | 0.05% | – | 0.15% | 0.15% | 3780 nM | 100 nM | – | – | 57 nM | –
CN(C(=O)[C@@H]1CCCN1C(=O)[C@@H](N)CCCN=C(N)N)[C@@H](Cc1ccccc1)C(=O)NCC(=O)N[C@@H](Cc1ccccc1)C(=O)N[C@@H](CO)C(=O)N1CCC[C@H]1C(=O)N[C@@H](Cc1ccccc1)C(=O)N[C@@H](CCCN=C(N)N)C(=O)O | 0.03% | – | 0.05% | 0.03% | 8000 nM | 375 nM | – | – | 2.6 nM | 0.2 nM
CN(C(=O)[C@H](CO)NC(=O)[C@H](Cc1ccccc1)NC(=O)CNC(=O)[C@@H]1C[C@@H](O)CN1C(=O)[C@@H]1CCCN1C(=O)[C@H](CCCN=C(N)N)NC(=O)[C@H](N)CCCN=C(N)N)[C@H](Cc1ccccc1)C(=O)N(C)[C@@H](Cc1ccccc1)C(=O)N[C@@H](CCCN=C(N)N)C(=O)O [listing 1 of 2 here] | 0.45% | 4000 | 0.01% | 40% | – | – | – | – | – | –
N=C(N)Nc1ccc(C[C@H](NC(=O)[C@H](Cc2ccccc2)NC(=O)[C@@H]2CCCN2C(=O)[C@H](CO)NC(=O)[C@H](Cc2ccccc2)NC(=O)CNC(=O)[C@@H]2CCCN2C(=O)[C@@H]2CCCN2C(=O)[C@@H](N)Cc2ccc(NC(=N)N)cc2)C(=O)O)cc1 (H-[Phe(4-guanidino)]PPGFSPF[Phe(4-guanidino)]-OH) | – | 0.001 | – | – | – | – | 2% | 0.001% | – | –
CC(C)(NC(=O)[C@@H](Cc1c[nH]c2ccccc12)NC(=O)[C@H](Cc1ccccc1)NC(=O)CNC(=O)[C@@H]1CCCN1C(=O)[C@@H]1CCCN1C(=O)[C@@H](N)CCCN=C(N)N)C(=O)N[C@@H](Cc1ccccc1)C(=O)N[C@@H](CCCN=C(N)N)C(=O)O | – | 0.442 | – | – | – | – | 226% | 100% | – | –
CN(C(=O)[C@H](CO)NC(=O)[C@H](Cc1ccccc1)NC(=O)CNC(=O)[C@@H]1CCCN1C(=O)[C@@H]1CCCN1C(=O)[C@H](CCCN=C(N)N)NC(=O)[C@H](N)CCCN=C(N)N)[C@@H](Cc1ccccc1)C(=O)N[C@@H](Cc1ccccc1)C(=O)N[C@@H](CCCN=C(N)N)C(=O)O [listing 2 of 2 here] | – | – | – | – | 1 nM | 33 nM | – | – | – | –
NC(N)=NCCC[C@H](NC(=O)[C@H](Cc1cccs1)NC(=O)[C@@H]1CCCN1C(=O)[C@H](CO)NC(=O)[C@H](Cc1cccs1)NC(=O)CNC(=O)[C@@H]1CCCN1C(=O)[C@@H]1CCCN1C(=O)[C@@H](N)CCCN=C(N)N)C(=O)O (H-RPPG[2Thi]SP[2Thi]R-OH) | – | 5 | – | – | – | – | 200% | 1000% | – | –
CC(C)(NC(=O)[C@H](CO)NC(=O)[C@H](Cc1ccccc1)NC(=O)CNC(=O)[C@@H]1CCCN1C(=O)[C@@H]1CCCN1C(=O)[C@@H](N)CCCN=C(N)N)C(=O)N[C@@H](Cc1ccccc1)C(=O)N[C@@H](CCCN=C(N)N)C(=O)O (H-RPPGFS[Aib]FR-OH) | – | 0.13 | – | – | – | – | 418% | 55% | – | –
NC(N)=NCCC[C@H](NC(=O)[C@H](Cc1ccccc1)NC(=O)[C@@H](Cc1ccccc1)NC(=O)CNC(=O)[C@H](Cc1ccccc1)NC(=O)CNC(=O)[C@@H]1CCCN1C(=O)[C@@H]1CCCN1C(=O)[C@@H](N)CCCN=C(N)N)C(=O)O | – | 100 | – | – | – | – | 0.3% | 31% | – | –
CN(C(=O)[C@H](CO)NC(=O)[C@H](Cc1ccccc1)NC(=O)CNC(=O)[C@@H]1CCCN1C(=O)[C@@H]1CCCN1C(=O)[C@@H](N)CCCN=C(N)N)[C@H](Cc1ccccc1)C(=O)N[C@@H](Cc1ccccc1)C(=O)N[C@@H](CCCN=C(N)N)C(=O)O | 1.4% | 300 | 0.04% | 136% | 132 nM | 4.8 nM | – | – | 1 nM | 0.11 nM
CC(C)(NC(=O)[C@@H](Cc1ccccc1)NC(=O)[C@H](Cc1ccccc1)NC(=O)CNC(=O)[C@@H]1CCCN1C(=O)[C@@H]1CCCN1C(=O)[C@@H](N)CCCN=C(N)N)C(=O)N[C@@H](Cc1ccccc1)C(=O)N[C@@H](CCCN=C(N)N)C(=O)O | – | 0.291 | – | – | – | – | 426% | 124% | – | –
CN(C(=O)[C@H](CO)NC(=O)[C@H](Cc1ccccc1)N(C)C(=O)CNC(=O)[C@@H]1C[C@@H](O)CN1C(=O)[C@@H]1CCCN1C(=O)[C@H](CCCN=C(N)N)NC(=O)[C@H](N)CCCN=C(N)N)[C@H](Cc1ccccc1)C(=O)N(C)[C@@H](Cc1ccccc1)C(=O)N[C@@H](CCCN=C(N)N)C(=O)O | 0.5% | 3000 | 0.005% | 15% | – | – | – | – | – | –
CC(C)(NC(=O)[C@@H](Cc1ccc(Cl)cc1)NC(=O)C(Cc1ccccc1)NC(=O)CNC(=O)[C@@H]1CCCN1C(=O)[C@@H]1CCCN1C(=O)[C@@H](N)CCCN=C(N)N)C(=O)NC(Cc1ccccc1)C(=O)N[C@@H](CCCN=C(N)N)C(=O)O (stereo in doubt) | – | 0.3 | – | – | – | – | 321% | 97% | – | –
CN(C(=O)[C@H](CO)NC(=O)[C@H](Cc1ccccc1)NC(=O)CNC(=O)[C@@H]1C[C@@H](O)CN1C(=O)[C@@H]1CCCN1C(=O)[C@H](CCCN=C(N)N)NC(=O)[C@H](N)CCCN=C(N)N)[C@H](Cc1ccccc1)C(=O)N(C)[C@@H](Cc1ccccc1)C(=O)N[C@@H](CCCN=C(N)N)C(=O)O [listing 2 of 2 here] | – | – | – | – | 33 nM | 18 nM | – | – | – | 0.33 nM
CN(C(=O)[C@@H]1CCCN1C(=O)[C@@H](N)CCCN=C(N)N)[C@H](Cc1ccccc1)C(=O)NCC(=O)N[C@@H](Cc1ccccc1)C(=O)N[C@@H](CO)C(=O)N1CCC[C@H]1C(=O)N[C@@H](Cc1ccccc1)C(=O)N[C@@H](CCCN=C(N)N)C(=O)O | 0.03% | – | 0.03% | 0.02% | 1400 nM | 57 nM | – | – | – | 0.3 nM
